Measured values: ChEMBL document CHEMBL5696442, “Discovery of type II inhibitors of TGFβ-activated kinase 1 (TAK1) and mitogen-activated protein kinase kinase kinase kinase 2 (MAP4K2)” (J Med Chem, 2015)

How the values were obtained:
[1] = target: Cyclin-dependent kinase 8 (Homo sapiens) (UniProt P49336); assay: Inhibition of CDK8 Lys2 labeling site in human A-375 cells at 5 uM by KiNativ Profiling analysis relative to control; format: cell-based
Outline: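 Live A375 melanoma cells were treated with compound at 5 or 0.5 μM. The cells were then lysed, and the lysates were labeled with a lysine-reactive ATP or ADP-biotin acyl probe (KiNativ). Inhibition is the compound's protection of each kinase labeling-site peptide from probe labeling, relative to untreated control.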

[2] = target: Epidermal growth factor receptor (Homo sapiens) (UniProt P00533); assay: Inhibition of EGFR ACT labeling site harbouring LLGAEEKEYHAEGGKVPIK in human A-375 cells at 0.5 uM by KiNativ Profiling analysis relative to control; format: cell-based
Outline: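 Live A375 melanoma cells were treated with compound at 0.5 or 5 μM, then lysed. Lysates were labeled with a lysine-reactive ATP or ADP-biotin probe. The read-out was protection of each kinase probe-labeling site from labeling, relative to control.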

[3] = target: T1, Serine/threonine-protein kinase TAO2 (Homo sapiens) (UniProt Q9UL54); assay: Inhibition of TAO2 Lys2 labeling site in human A-375 cells at 5 uM by KiNativ Profiling analysis relative to control; format: cell-based
T1 sequence (whole entry): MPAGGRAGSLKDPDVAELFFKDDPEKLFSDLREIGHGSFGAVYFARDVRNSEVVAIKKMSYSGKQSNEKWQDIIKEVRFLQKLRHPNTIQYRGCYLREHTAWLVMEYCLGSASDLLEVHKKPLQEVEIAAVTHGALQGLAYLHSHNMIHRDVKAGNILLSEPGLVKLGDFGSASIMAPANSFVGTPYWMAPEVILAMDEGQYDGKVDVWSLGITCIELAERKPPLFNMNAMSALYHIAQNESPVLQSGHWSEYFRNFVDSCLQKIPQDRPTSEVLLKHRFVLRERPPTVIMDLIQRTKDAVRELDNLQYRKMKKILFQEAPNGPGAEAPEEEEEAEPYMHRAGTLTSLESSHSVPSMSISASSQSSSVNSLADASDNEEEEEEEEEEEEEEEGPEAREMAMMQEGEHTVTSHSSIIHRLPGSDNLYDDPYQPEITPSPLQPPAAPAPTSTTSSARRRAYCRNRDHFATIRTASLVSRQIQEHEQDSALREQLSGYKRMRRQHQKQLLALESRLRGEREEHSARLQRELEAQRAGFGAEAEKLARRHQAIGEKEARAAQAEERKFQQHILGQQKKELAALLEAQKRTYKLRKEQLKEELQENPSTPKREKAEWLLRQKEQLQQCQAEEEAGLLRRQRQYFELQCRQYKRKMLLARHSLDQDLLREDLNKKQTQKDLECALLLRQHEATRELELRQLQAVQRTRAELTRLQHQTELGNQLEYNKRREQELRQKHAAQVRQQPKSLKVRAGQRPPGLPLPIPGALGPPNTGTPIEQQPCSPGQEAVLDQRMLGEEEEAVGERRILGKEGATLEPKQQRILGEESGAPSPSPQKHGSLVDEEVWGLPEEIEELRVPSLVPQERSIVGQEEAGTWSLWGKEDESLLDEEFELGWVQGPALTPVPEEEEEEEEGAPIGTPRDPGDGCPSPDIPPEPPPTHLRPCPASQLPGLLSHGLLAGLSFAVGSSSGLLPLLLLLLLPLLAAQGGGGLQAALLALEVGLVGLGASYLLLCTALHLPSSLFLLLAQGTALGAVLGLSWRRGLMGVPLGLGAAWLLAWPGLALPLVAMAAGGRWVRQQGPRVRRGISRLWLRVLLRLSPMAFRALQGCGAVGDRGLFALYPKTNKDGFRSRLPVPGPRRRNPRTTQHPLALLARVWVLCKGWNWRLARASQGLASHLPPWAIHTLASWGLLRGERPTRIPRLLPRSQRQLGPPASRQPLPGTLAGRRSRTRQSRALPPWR

[4] = target: Diacylglycerol kinase alpha (Homo sapiens) (UniProt P23743); assay: Inhibition of DGKA ATP labeling site harbouring in human A-375 cells at 0.05 uM by KiNativ Profiling analysis relative to control; format: cell-based
[5] = target: Serine/threonine-protein kinase B-raf (Homo sapiens, UniProt P15056); assay: Inhibition of BRAF (unknown origin) Lys2 labeling site by KiNativ Profiling analysis
[6] = Inhibition of KHS1 Lys1 labeling site in human A-375 cells at 0.05 uM by KiNativ Profiling analysis relative to control; settings: condition cancer
[7] = target: T2, Serine/threonine-protein kinase Nek9 (Homo sapiens) (UniProt Q8TD19); assay: Inhibition of NEK9 Lys1 labeling site harbouring TEDDSLVVWKEVDLTR in human A-375 cells at 0.5 uM by KiNativ Profiling analysis relative to control; format: cell-based
T2 sequence (whole entry): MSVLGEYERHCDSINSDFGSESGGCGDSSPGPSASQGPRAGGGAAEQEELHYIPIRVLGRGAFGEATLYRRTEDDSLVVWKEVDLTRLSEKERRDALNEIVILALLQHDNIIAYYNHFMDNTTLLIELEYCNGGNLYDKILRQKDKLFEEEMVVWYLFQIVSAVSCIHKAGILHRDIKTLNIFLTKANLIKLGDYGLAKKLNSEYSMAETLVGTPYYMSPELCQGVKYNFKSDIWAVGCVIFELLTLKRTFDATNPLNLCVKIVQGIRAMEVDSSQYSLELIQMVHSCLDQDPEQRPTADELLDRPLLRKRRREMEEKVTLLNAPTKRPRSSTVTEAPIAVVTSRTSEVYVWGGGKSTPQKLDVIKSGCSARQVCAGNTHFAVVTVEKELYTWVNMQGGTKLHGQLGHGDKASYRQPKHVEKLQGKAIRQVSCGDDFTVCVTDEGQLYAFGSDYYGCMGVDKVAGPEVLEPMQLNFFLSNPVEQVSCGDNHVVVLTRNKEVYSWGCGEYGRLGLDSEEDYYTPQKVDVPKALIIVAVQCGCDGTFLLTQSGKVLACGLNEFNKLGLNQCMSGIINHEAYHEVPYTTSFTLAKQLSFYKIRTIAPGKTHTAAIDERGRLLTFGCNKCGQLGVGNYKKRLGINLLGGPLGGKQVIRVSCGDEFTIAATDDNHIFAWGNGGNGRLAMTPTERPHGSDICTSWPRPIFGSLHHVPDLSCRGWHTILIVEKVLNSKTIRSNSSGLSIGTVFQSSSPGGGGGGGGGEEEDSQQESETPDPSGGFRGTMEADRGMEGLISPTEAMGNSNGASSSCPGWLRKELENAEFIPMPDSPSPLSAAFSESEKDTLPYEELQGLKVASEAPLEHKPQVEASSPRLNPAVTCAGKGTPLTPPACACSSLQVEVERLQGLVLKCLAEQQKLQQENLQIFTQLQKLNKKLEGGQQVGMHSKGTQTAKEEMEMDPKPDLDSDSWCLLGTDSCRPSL

[8] = target: Cyclin-dependent kinase 11B (Homo sapiens) (UniProt P21127); assay: Inhibition of PITSLRE Lys2 labeling site in human A-375 cells at 0.05 uM by KiNativ Profiling analysis relative to control; format: cell-based
Cyclin-dependent kinase 11B (Homo sapiens), sequence (P21127 whole entry): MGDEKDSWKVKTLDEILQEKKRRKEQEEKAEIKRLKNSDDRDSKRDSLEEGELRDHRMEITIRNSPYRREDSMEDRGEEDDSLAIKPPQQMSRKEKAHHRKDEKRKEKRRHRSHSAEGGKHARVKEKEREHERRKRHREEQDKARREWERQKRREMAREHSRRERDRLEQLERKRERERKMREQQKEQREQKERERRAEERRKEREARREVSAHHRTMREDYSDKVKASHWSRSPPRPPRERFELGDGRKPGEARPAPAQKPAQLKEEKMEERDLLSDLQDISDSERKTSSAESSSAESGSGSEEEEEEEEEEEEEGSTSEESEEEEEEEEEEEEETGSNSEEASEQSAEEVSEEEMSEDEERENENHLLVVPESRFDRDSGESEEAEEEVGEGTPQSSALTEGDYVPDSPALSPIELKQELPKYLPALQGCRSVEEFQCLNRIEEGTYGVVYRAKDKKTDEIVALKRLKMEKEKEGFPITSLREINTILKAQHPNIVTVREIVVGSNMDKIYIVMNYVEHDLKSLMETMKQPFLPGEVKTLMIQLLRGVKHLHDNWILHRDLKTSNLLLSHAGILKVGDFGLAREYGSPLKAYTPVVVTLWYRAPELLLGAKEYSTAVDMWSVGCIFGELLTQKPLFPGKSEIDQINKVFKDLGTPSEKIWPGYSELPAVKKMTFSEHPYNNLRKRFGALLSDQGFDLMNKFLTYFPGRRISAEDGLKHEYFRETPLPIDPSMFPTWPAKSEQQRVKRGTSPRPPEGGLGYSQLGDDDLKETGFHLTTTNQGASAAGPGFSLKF

Cyclin-dependent kinase 8 (Homo sapiens), sequence (P49336 whole entry): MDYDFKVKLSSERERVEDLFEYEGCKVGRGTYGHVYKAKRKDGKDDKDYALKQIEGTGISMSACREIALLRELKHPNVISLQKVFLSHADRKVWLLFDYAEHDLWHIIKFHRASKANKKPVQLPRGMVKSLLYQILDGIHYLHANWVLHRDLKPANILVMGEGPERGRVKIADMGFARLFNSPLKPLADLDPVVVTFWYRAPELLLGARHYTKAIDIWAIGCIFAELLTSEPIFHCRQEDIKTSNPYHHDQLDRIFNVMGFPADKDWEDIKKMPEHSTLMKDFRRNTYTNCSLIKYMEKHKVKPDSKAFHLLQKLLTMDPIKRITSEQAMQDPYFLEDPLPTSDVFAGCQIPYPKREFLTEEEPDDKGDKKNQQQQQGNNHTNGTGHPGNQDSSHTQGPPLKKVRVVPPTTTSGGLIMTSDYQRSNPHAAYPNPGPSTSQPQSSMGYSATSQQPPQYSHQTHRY
Serine/threonine-protein kinase B-raf, sequence (P15056 whole entry): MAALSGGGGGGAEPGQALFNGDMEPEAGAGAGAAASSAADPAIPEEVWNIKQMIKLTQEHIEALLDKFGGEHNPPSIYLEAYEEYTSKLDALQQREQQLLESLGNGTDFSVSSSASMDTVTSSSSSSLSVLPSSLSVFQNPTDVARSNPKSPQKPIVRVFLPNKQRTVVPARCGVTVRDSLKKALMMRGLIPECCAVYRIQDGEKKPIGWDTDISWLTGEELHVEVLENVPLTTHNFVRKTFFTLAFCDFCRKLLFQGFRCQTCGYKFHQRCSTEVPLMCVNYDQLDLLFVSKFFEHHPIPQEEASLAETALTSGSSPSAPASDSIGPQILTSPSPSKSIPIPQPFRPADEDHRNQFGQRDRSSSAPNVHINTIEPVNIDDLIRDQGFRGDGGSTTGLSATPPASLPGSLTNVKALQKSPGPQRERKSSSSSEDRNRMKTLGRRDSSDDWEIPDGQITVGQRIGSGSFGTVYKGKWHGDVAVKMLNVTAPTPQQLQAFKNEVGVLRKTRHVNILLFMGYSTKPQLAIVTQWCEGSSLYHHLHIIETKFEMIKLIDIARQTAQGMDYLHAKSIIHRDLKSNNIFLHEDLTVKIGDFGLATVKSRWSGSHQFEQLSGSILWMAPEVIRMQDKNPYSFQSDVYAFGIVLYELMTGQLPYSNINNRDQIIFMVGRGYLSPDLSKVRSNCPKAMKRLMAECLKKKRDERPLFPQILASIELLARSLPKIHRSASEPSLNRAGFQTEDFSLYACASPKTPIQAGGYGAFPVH
Epidermal growth factor receptor (Homo sapiens), sequence (P00533 whole entry): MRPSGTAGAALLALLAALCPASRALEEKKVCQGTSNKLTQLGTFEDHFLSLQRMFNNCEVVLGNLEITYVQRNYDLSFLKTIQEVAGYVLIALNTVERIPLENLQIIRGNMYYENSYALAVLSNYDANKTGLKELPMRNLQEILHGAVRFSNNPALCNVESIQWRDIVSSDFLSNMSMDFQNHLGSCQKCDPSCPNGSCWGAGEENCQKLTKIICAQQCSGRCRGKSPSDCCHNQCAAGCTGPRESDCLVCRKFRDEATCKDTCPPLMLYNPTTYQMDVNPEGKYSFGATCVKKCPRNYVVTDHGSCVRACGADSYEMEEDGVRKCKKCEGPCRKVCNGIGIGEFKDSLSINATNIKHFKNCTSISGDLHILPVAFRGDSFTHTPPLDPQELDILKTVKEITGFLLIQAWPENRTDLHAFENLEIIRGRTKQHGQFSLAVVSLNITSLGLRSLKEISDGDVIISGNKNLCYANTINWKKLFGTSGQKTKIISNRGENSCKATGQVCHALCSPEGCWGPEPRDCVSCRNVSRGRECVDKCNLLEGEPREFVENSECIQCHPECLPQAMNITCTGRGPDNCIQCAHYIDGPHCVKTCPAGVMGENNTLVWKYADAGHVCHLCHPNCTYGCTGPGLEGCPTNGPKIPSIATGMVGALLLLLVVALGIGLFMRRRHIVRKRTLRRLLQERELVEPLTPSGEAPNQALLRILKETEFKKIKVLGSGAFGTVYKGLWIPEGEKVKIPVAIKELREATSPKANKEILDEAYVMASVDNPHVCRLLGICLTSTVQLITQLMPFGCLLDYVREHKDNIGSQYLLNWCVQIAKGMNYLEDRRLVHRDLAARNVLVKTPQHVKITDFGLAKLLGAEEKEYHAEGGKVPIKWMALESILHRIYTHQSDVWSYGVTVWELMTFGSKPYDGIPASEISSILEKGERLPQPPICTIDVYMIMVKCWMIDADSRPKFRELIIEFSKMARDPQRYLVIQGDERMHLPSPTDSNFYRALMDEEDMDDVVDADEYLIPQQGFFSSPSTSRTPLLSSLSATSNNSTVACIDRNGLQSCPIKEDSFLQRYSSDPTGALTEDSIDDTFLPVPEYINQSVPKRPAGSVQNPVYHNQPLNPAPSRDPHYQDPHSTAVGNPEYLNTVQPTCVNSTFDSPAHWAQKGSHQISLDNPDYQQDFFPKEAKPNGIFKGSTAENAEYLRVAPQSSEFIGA
Diacylglycerol kinase alpha (Homo sapiens), sequence (P23743 whole entry): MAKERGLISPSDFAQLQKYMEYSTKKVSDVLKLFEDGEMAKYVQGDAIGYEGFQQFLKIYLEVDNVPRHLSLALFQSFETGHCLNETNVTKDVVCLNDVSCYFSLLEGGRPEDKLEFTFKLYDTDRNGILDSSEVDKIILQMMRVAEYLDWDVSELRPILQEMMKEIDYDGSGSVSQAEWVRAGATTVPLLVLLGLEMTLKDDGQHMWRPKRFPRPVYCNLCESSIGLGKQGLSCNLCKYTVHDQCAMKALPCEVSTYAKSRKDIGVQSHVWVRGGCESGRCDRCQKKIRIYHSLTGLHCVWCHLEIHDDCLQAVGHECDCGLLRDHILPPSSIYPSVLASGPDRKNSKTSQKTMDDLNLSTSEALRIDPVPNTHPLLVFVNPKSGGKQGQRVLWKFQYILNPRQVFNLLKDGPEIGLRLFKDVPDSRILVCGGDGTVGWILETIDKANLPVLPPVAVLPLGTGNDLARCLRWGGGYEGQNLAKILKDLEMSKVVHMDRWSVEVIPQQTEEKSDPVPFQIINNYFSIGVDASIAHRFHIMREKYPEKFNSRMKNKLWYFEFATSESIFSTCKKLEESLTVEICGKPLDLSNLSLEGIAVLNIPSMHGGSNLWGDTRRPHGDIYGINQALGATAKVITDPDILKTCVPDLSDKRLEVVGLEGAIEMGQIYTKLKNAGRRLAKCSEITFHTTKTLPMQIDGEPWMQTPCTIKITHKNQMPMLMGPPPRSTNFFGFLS

Row | Structure (SMILES) | inhibition [1] [%] | inhibition [2] [%] | inhibition [3] [%] | inhibition [4] [%] | IC50 [5] [µM] | inhibition at 0.05 µM [6] [%] | inhibition [7] [%] | inhibition [8] [%]
1 | CCN1CCN(Cc2ccc(NC(=O)c3ccc(C)c(Oc4ccnc5[nH]ccc45)c3)cc2C(F)(F)F)CC1 | 18 | 4.8 | 82.5 | -8.4 | > 10 | 14.9 | -1.5 | -4.6
2 | CCN1CCN(Cc2ccc(NC(=O)c3ccc(C)c(/C=C/c4cnc5[nH]ccc5c4OC)c3)cc2C(F)(F)F)CC1 | 16.9 | -0.5 | 82.2 | 14.6 | > 10 | 29.4 | -5 | -3.9
